Type in all cases: functional, cell-based
The target in data set [1] is T1, Solute carrier family 22 member 7 (Homo sapiens, UniProt Q9Y694).
T1 sequence (Q9Y694 whole entry): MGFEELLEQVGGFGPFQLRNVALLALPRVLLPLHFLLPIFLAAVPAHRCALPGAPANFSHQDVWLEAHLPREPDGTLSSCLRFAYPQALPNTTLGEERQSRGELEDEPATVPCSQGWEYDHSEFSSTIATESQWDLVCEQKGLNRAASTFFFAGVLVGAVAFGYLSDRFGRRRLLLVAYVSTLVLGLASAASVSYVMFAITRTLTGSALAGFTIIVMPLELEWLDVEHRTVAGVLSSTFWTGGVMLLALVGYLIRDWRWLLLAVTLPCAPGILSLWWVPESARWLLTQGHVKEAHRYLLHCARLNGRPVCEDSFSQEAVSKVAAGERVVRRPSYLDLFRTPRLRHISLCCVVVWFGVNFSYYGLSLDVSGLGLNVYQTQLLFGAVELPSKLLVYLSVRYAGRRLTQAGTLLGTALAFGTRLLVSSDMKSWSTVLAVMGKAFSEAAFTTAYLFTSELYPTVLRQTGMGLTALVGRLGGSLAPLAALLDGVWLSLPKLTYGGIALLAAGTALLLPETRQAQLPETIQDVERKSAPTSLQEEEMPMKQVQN
Kind of data set: (§1) TP_TRANSPORTER: inhibition of PGF2alpha in OAT2-S2 cells. In outline: (§2)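 S2 cells stably expressing human or rat OAT2, seeded at 1 × 10^5 cells/well and grown for 2 days. Washed, then preincubated 10 min at 37 °C in D-PBS (pH 7.4). Uptake of 50 nM [3H]prostaglandin F2α measured at 37 °C with or without various concentrations of cephalosporin: 20 s for human OAT2, 2 min for rat OAT2. Stopped with ice-cold D-PBS; cells lysed in 0.1 N NaOH; scintillation counting.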

For data set [2], the target named is T2, Solute carrier family 22 member 7 (Rattus norvegicus, UniProt Q5RLM2).
T2 sequence (Q5RLM2 whole entry): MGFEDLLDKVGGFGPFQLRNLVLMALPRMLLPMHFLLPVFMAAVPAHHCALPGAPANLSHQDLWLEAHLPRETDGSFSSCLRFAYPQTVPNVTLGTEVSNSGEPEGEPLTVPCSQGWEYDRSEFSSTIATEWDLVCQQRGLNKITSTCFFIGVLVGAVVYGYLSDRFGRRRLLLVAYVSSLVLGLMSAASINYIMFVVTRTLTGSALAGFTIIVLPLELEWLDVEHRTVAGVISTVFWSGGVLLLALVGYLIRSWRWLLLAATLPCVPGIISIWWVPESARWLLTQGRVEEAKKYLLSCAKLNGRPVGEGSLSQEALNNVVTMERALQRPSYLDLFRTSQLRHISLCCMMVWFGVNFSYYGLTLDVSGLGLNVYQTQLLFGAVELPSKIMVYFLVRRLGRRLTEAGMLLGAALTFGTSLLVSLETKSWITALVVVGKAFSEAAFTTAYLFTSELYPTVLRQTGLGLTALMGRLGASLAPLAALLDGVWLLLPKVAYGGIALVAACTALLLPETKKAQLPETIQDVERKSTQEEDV
The description is as §1. In outline:
as §2

The target of data set [3] is T3, Solute carrier family 22 member 11 (Homo sapiens, UniProt Q9NSA0).
T3 sequence (Q9NSA0 whole entry): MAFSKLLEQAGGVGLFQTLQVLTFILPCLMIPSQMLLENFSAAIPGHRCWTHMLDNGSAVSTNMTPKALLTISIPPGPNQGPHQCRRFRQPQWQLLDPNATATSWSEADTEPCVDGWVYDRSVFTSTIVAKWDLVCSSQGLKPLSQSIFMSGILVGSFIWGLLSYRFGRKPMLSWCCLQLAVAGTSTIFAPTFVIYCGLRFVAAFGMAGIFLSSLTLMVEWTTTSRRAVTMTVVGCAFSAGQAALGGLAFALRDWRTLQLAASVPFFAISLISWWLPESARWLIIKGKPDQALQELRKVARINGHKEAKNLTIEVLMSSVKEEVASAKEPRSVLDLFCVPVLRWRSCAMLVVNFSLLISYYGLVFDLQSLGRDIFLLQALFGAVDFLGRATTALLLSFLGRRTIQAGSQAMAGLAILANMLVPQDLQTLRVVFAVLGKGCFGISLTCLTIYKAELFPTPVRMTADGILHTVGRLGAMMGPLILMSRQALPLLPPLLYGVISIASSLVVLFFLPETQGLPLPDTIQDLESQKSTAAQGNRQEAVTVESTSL
Description: TP_TRANSPORTER: cell viability in OAT4-S2 cells. In outline:
(§3)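 S2 cells stably transfected with the human OAT (pcDNA3.1), alongside mock-transfected controls, were seeded at 1 × 10^5 cells/well and cultured for 2 days. Cells were then exposed to 5 mM cephalosporin, with or without 1 mM probenecid, at 33 °C for 24 h. MTT was added for a further 4 h at 33 °C. Cells were solubilized in isopropanol/HCl and OD read at 570 nm (630 nm reference). Four determinations; mean ± S.E.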

Data set [4] concerns the target T4, Organic anion transporter 3 (Homo sapiens, UniProt Q8TCC7).
T4 sequence (Q8TCC7 whole entry): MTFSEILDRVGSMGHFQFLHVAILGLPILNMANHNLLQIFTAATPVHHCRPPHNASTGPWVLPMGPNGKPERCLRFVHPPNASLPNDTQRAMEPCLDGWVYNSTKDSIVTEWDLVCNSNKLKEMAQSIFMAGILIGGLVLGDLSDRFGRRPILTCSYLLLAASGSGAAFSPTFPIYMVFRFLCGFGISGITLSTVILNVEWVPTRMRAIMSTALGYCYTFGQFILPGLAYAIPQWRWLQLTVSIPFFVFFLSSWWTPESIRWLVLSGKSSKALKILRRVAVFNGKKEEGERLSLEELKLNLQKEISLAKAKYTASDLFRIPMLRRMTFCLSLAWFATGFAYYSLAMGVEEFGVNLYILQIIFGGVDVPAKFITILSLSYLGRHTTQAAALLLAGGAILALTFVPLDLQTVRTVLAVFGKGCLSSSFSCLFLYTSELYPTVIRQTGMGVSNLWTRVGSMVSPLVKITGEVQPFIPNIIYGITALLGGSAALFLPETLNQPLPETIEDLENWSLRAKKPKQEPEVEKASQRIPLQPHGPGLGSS
Kind of data set: TP_TRANSPORTER: cell viability in OAT3-S2 cells. Summed up:
as §3

Substrate in data set [5]: CCCCC[C@H](O)/C=C/[C@@H]1[C@@H](C/C=C\CCCC(=O)O)[C@@H](O)C[C@H]1O
Kind of data set: TP_TRANSPORTER: uptake in OAT2-S2 cells.

Drawing on ChEMBL document CHEMBL2074148, “Interaction of human and rat organic anion transporter 2 with various cephalosporin antibiotics” (Eur J Pharmacol, 2003), this text covers IC50, Activity and Km for six molecules.

With `Cn1nnnc1SCC1=C(C(=O)O)N2C(=O)[C@@H](NC(=O)[C@H](O)c3ccccc3)[C@H]2SC1` [CEFAMANDOLE], the IC50 in data set [1] turned out to be 1.57 mM; in data set [2], 3.18 mM.
The corresponding values for `CCN1CCN(C(=O)N[C@@H](C(=O)N[C@@H]2C(=O)N3C(C(=O)O)=C(CSc4nnnn4C)CS[C@H]23)c2ccc(O)cc2)C(=O)C1=O` [CEFOPERAZONE] are 1.33 mM and 1.62 mM.
For `CO/N=C(\C(=O)N[C@@H]1C(=O)N2C(C(=O)O)=C(COC(C)=O)CS[C@H]12)c1csc(N)n1` [CEFOTAXIME], in that order: 4.68 mM and above 5 mM.
`O=C(Cc1cccs1)N[C@@H]1C(=O)N2C(C(=O)[O-])=C(C[n+]3ccccc3)CS[C@H]12` [CEPHALORIDINE]: the Activity result in data set [3] and in data set [4] was “substrate []” each time. The IC50 in data set [1] was 4.48 mM; in data set [2], above 5 mM.
On to `CC(=O)OCC1=C(C(=O)O)N2C(=O)[C@@H](NC(=O)Cc3cccs3)[C@H]2SC1` [CEPHALOTHIN], for which the IC50 in data set [1] amounted to 1.41 mM; in data set [2], 1.5 mM.

B1: Solute carrier family 22 member 7 (Rattus norvegicus) (protein)
chain: T2 sequence (Q5RLM2 whole entry)
For the molecule B1, the Km in data set [5] was found to be 0.414 µM.

One may read the IC50 as the concentration that gives 50% inhibition. Broadly, the Km is the concentration of substrate that gives half-maximal velocity.
